The target of data set [1] is T1, Heat shock factor protein 1 (Homo sapiens) (UniProt Q00613).
T1 sequence (whole entry): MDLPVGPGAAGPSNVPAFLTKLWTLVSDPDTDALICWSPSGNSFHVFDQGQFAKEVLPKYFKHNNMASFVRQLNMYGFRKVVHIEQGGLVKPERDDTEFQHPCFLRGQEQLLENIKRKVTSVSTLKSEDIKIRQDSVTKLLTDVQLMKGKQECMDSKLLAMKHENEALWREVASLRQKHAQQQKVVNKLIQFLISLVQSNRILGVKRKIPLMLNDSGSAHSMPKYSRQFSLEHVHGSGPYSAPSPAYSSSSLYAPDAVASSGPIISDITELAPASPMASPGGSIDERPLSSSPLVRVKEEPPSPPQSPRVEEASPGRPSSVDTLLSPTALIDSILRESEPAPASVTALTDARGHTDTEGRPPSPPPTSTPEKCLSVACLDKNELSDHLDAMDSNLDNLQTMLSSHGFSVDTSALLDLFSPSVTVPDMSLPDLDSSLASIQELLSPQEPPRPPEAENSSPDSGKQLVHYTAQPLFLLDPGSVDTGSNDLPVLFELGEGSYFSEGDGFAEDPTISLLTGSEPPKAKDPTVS
Put plainly: Activation of Hsf1 in human MSC-NEU cells assessed as induction of HSP70 accumulation at 1 uM incubated for 24 hrs by Western blotting analysis relative to control. The format is cell-based. Conditions: MSC-NEU cell, filed as activator. The method in brief:
(§1)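 MSC-NEU cells: human dental-pulp mesenchymal stem cells (MSC-DP) grown in DMEM/F12 with 10% FBS, 100 units/mL penicillin and 0.1 mg/mL streptomycin at 37 °C, 5% CO2. They were then reprogrammed to a neuronal phenotype over 5 days in Neurobasal medium with B27 supplement, 3% FBS and the same antibiotics.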

In data set [2] the target is T1, Heat shock factor protein 1 (Homo sapiens). The data set is described as follows: Activation of Hsf1 in human MSC-NEU cells assessed as induction of HSP90 accumulation at 1 uM incubated for 24 hrs by Western blotting analysis relative to control. The format is cell-based. The settings on record: MSC-NEU cell; for fold change (FC): filed as activator. The method in brief:
as §1

Data set [3] shares this target. The data set is described as follows: Activation of Hsf1 in human MSC-NEU cells assessed as increase in HSP70 substrate-binding chaperone activity at 1 uM incubated for 24 hrs by protein-protein interaction assay relative to control. Format: cell-based. The settings on record: MSC-NEU cell, filed as activator. In outline:
as §1

Data set [4] can be described thus: Cytotoxicity against human MSC-NEU cells assessed as reduction in cell viability measured after 48 hrs by MTT assay. Format: cell-based. The settings on record: read-out: LC50. The method in brief: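 Human dental pulp mesenchymal stem cells (MSC-DP) were grown in DMEM/F12 with 10% FBS, penicillin and streptomycin at 37 °C and 5% CO2. They were then reprogrammed to a neuronal phenotype (MSC-NEU) over 5 days in Neurobasal medium with B27 supplement, 3% FBS and antibiotics.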
For orientation: Formazan colour is commonly taken as a measure of viable cells.

Data set [5] is described as follows: Neuroprotective activity against amyloid beta (1 to 42)-stimulated human MSC-NEU cells assessed as increase in cell index incubated for 48 hrs by xCELLigence RTCA analysis. The format is functional. In outline: as §1
Data set [6] can be described thus: Inhibition of amyloid beta (1 to 42)-induced cellular senescence in human MSC-NEU cells assessed as reduction in beta-galactosidase activity at 1 uM measured after 48 hrs by X-Gal staining based analysis relative to control. The format is functional, MSC-NEU cell. In outline: as §1
The nature of data set [7]: Inhibition of amyloid beta(1 to 42)-induced apoptosis in human MSC-NEU cells assessed as reduction in caspase-3 activity at 1 uM measured after 24 hrs by fluorescence based analysis relative to control. Format: functional, MSC-NEU cell. In outline:
as §1

Data set [8] is described as follows: Inhibition of amyloid beta(1 to 42)-induced apoptosis in human MSC-NEU cells at 1 uM measured after 24 hrs by AnnexinV-Alexafluor647/propidium iodide staining based flow cytomtery relative to control. The format is functional, MSC-NEU cell. The method in brief: as §1
The target of data set [9] is T1, Heat shock factor protein 1 (Homo sapiens). The data set is described as follows: Activation of Hsf1 in human HEK293 cells transfected with Hsp70.1pr-luc plasmid at 1 uM incubated for 24 hrs by luciferase reporter gene based luminescence assay. The settings on record: filed as activator. The format is cell-based. (In a reporter assay the amount or activity of a reporter protein is the signal.)

Each structure is given as a SMILES string. Active and inactive are the calls of the source. The rule behind the calls is not given here.

With `Brc1ccc2[nH]cc(-c3ncnc4ccccc34)c2c1`, the fold change (FC) came out at 1.9 in [1]; 1.3 in data set [3]; 1.04 in [6]; 2.51 in data set [7]; 4.2 in [8]. Besides, the result in data set [2] was inactive. The CC50 at 48 h in [4] came to 279 µM. In [5], the Activity worked out at 10%. The outcome in data set [9] was Active.

As to `Clc1nccc(-c2c[nH]c3ccc(Br)cc23)n1`, the fold change (FC) in data set [1] was 2.7; in [2], 1.6; in data set [3] it was 1.3; in [6], 1.17; in data set [7], 2.04; in data set [8], 4.2. Further, in data set [4], the CC50 at 48 h turned out to be 316 µM. In addition, in [5], the Activity was 10%. In addition, the result in data set [9] was Active.

As to `C[n+]1c2ccccc2c(-c2c[nH]c3ccc(O)cc23)c2ccccc21.[I-]`, the fold change (FC) in data set [1] was 2.2; in [2], 2.1; in [3], 1.3; in data set [6], 1.22; in [7], 2.24; in data set [8], 4.2. Also, the CC50 at 48 h in data set [4] was more than 1000 µM. The Activity in data set [5] turned out to be 10%. Besides, the outcome in data set [9] was Active.

Consider `O=c1[nH]c2ccccc2nc1-c1ccc(-c2ccccc2)[nH]1`, for which the fold change (FC) in data set [1] was determined as 1.6; in [2] it was 1.85; in data set [3] it was 1.3; in [6], 1.12; in data set [7], 2.12; in [8] it was 4.2. The CC50 at 48 h in data set [4] worked out at 494 µM. The Activity in data set [5] is on record as 10%. The result in data set [9] was Active.
